Laboratory results published in ChEMBL document CHEMBL1141075, “4-Oxo-4,7-dihydrothieno[2,3-b]pyridines as non-nucleoside inhibitors of human cytomegalovirus and related herpesvirus polymerases” (J Med Chem, 2005).

Key:
[1] = Toxicity on uninfected human foreskin fibroblast cells determined in microscopic evaluation and quantitative neutral red dye uptake assay; assay type: cell-based; details: uninfected human foreskin fibroblast (HFF) cells
Summary of the method: (§1)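 Uninfected cells were seeded as subconfluent monolayers and exposed to compound for 3 days. Viability was judged both by microscopic inspection and by quantitative neutral red dye uptake, giving CC50.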

[2] = Toxicity on uninfected African green monkey kidney cells determined in microscopic evaluation and quantitative neutral red dye uptake assay; assay type: cell-based; details: chlorocebus sabaeus, uninfected African green monkey kidney (Vero) cells; summary of the method: as §1
[3] = tested on: HFF; assay: Antiviral activity against human cytomegalovirus (Davis strain) grown on human foreskin fibroblast cells determined by reduction in plaque formation upon incubation at 37 degrees C with the compound dissolved in DMSO; assay type: functional, cell-based
[4] = tested on: HFF; assay: Antiviral activity against Varicella-Zoster virus (Webster strain) grown on human foreskin fibroblast cells determined by vedduction in plaque formation upon incubation at 37 degrees C with the compound dissolved in DMSO until plaque were formed; assay type: functional, cell-based
Summary of the method: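 Monolayers of human foreskin fibroblasts were infected with about 50 PFU per well for 1 h at 37 °C. The inoculum was then replaced with DMEM containing 10% FBS, 0.8% carboxymethyl cellulose and diluted compound from 200-fold DMSO stocks. Plates were incubated at 37 °C until plaques formed. Plaques were counted microscopically or after 0.1% crystal violet staining. IC50 came from linear regression of % inhibition versus untreated controls.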

[5] = tested on: Vero; assay: Antiviral activity against herpes simplex virus type 1 (KOS strain) grown on human foreskin fibroblast cells determined by vedduction in plaque formation upon incubation at 37 degrees C with the compound dissolved in DMSO until plaque were formed; assay type: functional, cell-based
Summary of the method: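 HSV-1 KOS, about 50 PFU per well, was adsorbed for 1 h at 37 °C. The inoculum was then replaced with drug dilutions from 200-fold DMSO stocks in DMEM containing 10% FBS and 0.8% carboxymethyl cellulose. Cultures were kept at 37 °C until plaques appeared. Plaques were counted microscopically or by crystal violet staining (0.1% in 20% ethanol). IC50 came from linear regression of % inhibition relative to the uninhibited control.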

[6] = biological target: T1, DNA polymerase alpha catalytic subunit (Homo sapiens, UniProt P09884); assay: Inhibition of human alpha DNA polymerase (95 uL) activity in a solution containg […] HEPES (pH 7.5) upon incubation for 12 minutes at 26 degrees C with the compound dissolved in DMSO
T1 sequence (P09884 whole entry): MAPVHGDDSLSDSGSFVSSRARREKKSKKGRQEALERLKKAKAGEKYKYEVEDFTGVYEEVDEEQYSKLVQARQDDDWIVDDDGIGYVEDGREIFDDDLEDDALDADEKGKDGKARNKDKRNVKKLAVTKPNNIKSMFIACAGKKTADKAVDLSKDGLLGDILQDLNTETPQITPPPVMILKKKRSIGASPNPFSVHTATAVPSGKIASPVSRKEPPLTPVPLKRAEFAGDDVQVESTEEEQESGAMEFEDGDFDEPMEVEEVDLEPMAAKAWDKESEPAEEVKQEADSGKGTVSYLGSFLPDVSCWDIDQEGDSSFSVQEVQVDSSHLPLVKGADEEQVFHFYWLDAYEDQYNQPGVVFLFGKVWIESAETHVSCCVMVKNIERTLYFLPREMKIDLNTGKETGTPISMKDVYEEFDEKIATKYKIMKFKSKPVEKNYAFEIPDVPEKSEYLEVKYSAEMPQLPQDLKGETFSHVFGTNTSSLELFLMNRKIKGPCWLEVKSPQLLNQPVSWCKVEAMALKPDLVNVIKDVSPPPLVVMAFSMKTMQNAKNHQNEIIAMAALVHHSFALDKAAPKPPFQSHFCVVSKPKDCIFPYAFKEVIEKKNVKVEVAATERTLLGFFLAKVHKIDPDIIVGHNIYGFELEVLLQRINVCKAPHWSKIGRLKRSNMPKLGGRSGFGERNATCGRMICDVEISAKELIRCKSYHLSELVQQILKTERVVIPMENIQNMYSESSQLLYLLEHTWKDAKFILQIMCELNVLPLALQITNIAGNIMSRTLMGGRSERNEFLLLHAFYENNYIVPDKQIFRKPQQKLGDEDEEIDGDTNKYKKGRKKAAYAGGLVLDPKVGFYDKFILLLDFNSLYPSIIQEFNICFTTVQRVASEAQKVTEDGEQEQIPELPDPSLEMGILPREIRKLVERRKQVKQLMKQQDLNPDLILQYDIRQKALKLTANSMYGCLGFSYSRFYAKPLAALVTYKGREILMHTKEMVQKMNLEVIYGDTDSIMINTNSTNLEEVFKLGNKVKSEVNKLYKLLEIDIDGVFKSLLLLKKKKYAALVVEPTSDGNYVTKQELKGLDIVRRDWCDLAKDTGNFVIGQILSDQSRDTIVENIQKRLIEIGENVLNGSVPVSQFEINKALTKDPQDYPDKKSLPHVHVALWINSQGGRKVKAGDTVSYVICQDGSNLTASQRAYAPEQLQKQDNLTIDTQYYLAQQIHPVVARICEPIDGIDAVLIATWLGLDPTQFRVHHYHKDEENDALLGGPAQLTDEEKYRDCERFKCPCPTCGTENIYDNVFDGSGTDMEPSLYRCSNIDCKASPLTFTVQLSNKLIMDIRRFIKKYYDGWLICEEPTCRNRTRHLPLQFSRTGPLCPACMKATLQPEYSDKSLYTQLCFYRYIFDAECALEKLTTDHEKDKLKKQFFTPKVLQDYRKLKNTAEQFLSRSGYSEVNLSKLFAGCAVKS

Compound `Cn1cc(C(=O)NCc2ccc(Cl)cc2)c(=O)c2cc(CN3CCOCC3)ccc21` has a CC50 [1] greater than 100 µM, a CC50 [2] greater than 100 µM and an IC50 [3] of 0.9 µM. For the same compound, the IC50 [4] was 0.34 µM, the IC50 [5] was 3.5 µM and the IC50 [6] was greater than 40 µM.
`O=C(NCc1ccc(Cl)cc1)c1cnc2ccc(CCCO)cc2c1O` showed a CC50 [1] greater than 100 µM, a CC50 [2] greater than 100 µM and an IC50 [3] of 1 µM. It also gave an IC50 [4] of 0.17 µM, an IC50 [5] of 7.4 µM and an IC50 [6] greater than 40 µM.
`Cn1cc(C(=O)NCc2ccc(Cl)cc2)c(=O)c2cc(CN3CCOCC3)sc21` showed a CC50 [1] greater than 100 µM, a CC50 [2] greater than 100 µM and an IC50 [3] of 0.8 µM. The IC50 [4] was 0.77 µM, the IC50 [5] was 3.7 µM and the IC50 [6] was greater than 40 µM.
